Measurements as given in ChEMBL document CHEMBL1122766, “Synthesis and antitumor evaluation of some nitrosourea and nitrogen mustard amino acid derivatives” (J Med Chem, 1984).

Tests used:
[1] = species: Mus musculus; test: Dose range for antitumor activity against leukemia L1210 in mice.; type: functional
Summary of the method: (§1)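 Adult F1 (DBA/2 × C57Bl/6) mice inoculated ip with 10^5 L1210 cells on day 0, 8–10 mice per dose. Compound in olive oil (2–150 mg/kg) given day 1, repeated days 5 and 9 only in mice without toxicity. Daily mortality with autopsy. T/C × 100 from median survival; active if >125 and significant by Wilcoxon W test. Acute LD50 determined graphically.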

[2] = species: Mus musculus; test: Optimum dose for antitumor activity against leukemia L1210 in mice; type: functional; summary of the method: as §1
[3] = Median lethal dose in L1210 (murine luekemia) inoculated mice.; type: toxicity, organism-based; settings: mouse, in vivo
Summary of the method: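 Adult F1 (DBA/2 × C57Bl/6) mice inoculated ip with 10^5 L1210 cells on day 0; 8–10 mice per dose; compound in olive oil (2–150 mg/kg) on day 1, repeated days 5 and 9 only in mice without toxicity signs. Daily mortality, autopsy to separate leukemic from toxic deaths; acute LD50 determined graphically (98% confidence limits).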

[4] = Therapeutic index in L1210 (murine leukemia) inoculated mice.; settings: mouse; read-out: TI
[5] = species: Mus musculus; test: The oncostatic index (T=median survival time in the treated group of mice, C=median survival time in the control group X 100) was calculated; type: functional
Summary of the method: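 Mice (adult F1 DBA/2 × C57Bl/6) given 10^5 L1210 cells ip on day 0; 8–10 per dose group; olive-oil doses 2–150 mg/kg on day 1, repeated days 5 and 9 in non-toxic mice. T/C × 100 from median survival times, treated vs control. Active if >125 and significant by Wilcoxon W test; ∞ means >50% of group cured.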

NC(=O)CC(NC(=O)N(CCCl)N=O)C(=O)NCCCl (stereo unspecified)
Dose [1]: 30 mg/kg | OD [2]: 20 mg/kg | LD50 [3]: 35 mg/kg | selectivity ratio [4]: 1.75

CN(CC(=O)NCCCl)C(=O)N(CCCl)N=O
Dose [1]: 280 mg/kg | OD [2]: 200 mg/kg | LD50 [3]: 400 mg/kg | selectivity ratio [4]: 2

CCC(C)C(NC(=O)N(CCCl)N=O)C(=O)NCCCl (stereo unspecified)
Dose [1]: 75 mg/kg | OD [2]: 50 mg/kg | LD50 [3]: 130 mg/kg | selectivity ratio [4]: 2.6

CC(C)CC(NC(=O)N(CCCl)N=O)C(=O)NCCCl (stereo unspecified)
Dose [1]: 50 mg/kg | OD [2]: 35 mg/kg | LD50 [3]: 64 mg/kg | selectivity ratio [4]: 1.8

O=NN(CCCl)C(=O)NC(Cc1c[nH]c2ccccc12)C(=O)NCCCl (stereo unspecified)
Dose [1]: 35 mg/kg | OD [2]: 27 mg/kg | LD50 [3]: 65 mg/kg | selectivity ratio [4]: 2.4

O=NN(CCCl)C(=O)N1CCCC1C(=O)NCCCl (stereo unspecified)
Dose [1]: 35 mg/kg | T/C [5]: 194% | LD50 [3]: 80 mg/kg

O=NN(CCCl)C(=O)NCC(=O)NCCCl
Dose [1]: 20 mg/kg | OD [2]: 12 mg/kg | LD50 [3]: 25 mg/kg | selectivity ratio [4]: 2

O=NN(CCCl)C(=O)NCCC(=O)NCCCl
Dose [1]: 50 mg/kg | OD [2]: 35 mg/kg | selectivity ratio [4]: 2.9

O=NN(CCCl)CCSSCCN(CCCl)N=O
Dose [1]: 50 mg/kg | OD [2]: 30 mg/kg | LD50 [3]: 75 mg/kg | selectivity ratio [4]: 2.5

CC(O)C(NC(=O)N(CCCl)N=O)C(=O)NCCCl (stereo unspecified)
Dose [1]: 20 mg/kg | OD [2]: 15 mg/kg | LD50 [3]: 25 mg/kg | selectivity ratio [4]: 1.6

O=NN(CCCl)C(=O)NCCCC(=O)NCCCl
Dose [1]: 50 mg/kg | OD [2]: 35 mg/kg | selectivity ratio [4]: 3.6

CC1(C)O[C@@H]2[C@H](O1)[C@@H](COC(=O)c1ccc([N+](=O)[O-])cc1)O[C@H]2NC(=O)N(CCCl)N=O
Dose [1]: 30 mg/kg | OD [2]: 20 mg/kg | LD50 [3]: 90 mg/kg | selectivity ratio [4]: 4.5

CC(NC(=O)N(CCCl)N=O)C(=O)NCCCl (stereo unspecified)
Dose [1]: 30 mg/kg | OD [2]: 20 mg/kg | LD50 [3]: 35 mg/kg | selectivity ratio [4]: 1.75

CSCCC(NC(=O)N(CCCl)N=O)C(=O)NCCCl (stereo unspecified)
Dose [1]: 30 mg/kg | OD [2]: 20 mg/kg | LD50 [3]: 32 mg/kg | selectivity ratio [4]: 1.6

O=NN(CCCl)C(=O)NC(Cc1ccccc1)C(=O)NCCCl (stereo unspecified)
Dose [1]: 60 mg/kg | OD [2]: 50 mg/kg | LD50 [3]: 80 mg/kg | selectivity ratio [4]: 1.6

O=NN(CCCl)C(=O)NC(Cc1ccc(O)cc1)C(=O)NCCCl (stereo unspecified)
Dose [1]: 25 mg/kg | T/C [5]: 211% | LD50 [3]: 40 mg/kg

O=NN(CCCl)C(=O)N[C@H]1C(O)O[C@H](CO)[C@@H](O)[C@@H]1O (stereo partly specified) [CHLOROZOTOCIN]
Dose [1]: 25 mg/kg | OD [2]: 15 mg/kg | LD50 [3]: 35 mg/kg | selectivity ratio [4]: 2.5

O=NN(CCCl)C(=O)NC1CCCCC1 [LOMUSTINE]
Dose [1]: 10 mg/kg | LD50 [3]: 30 mg/kg
